High-throughput results (PubChem BioAssay)
Rows were chosen to be rich in hits. Some 2.1% of all compounds tested hit in one or more screens of this group.
Hck Nef HTS: inhibitors of Nef-activated human Hck kinase, primary screen, biochemical, Z-Lyte FRET, 384-well, Hck-YEEI. Tyrosine-protein kinase HCK (Homo sapiens), P08631. Recombinant Hck-YEEI plus Nef, Z-Lyte FRET kinase assay. inhibition, % at 20 µM. 220,000 compounds, 0.68% hits;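 active = Hck-Nef kinase inhibition above about 50%, limit read from the data; inactive = inhibition below that limit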;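 note: 0% = DMSO with Hck plus Nef and 100% = Hck alone without Nef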
Runt-SMMHC FRET: inhibitors of RUNX1 Runt–CBFb-SMMHC binding, primary screen, biochemical, FRET, Cerulean-Runt, Venus-CBFb-SMMHC, uHTS; Runt-related transcription factor 1 (Homo sapiens) + Core-binding factor subunit beta …; Cerulean-Runt/Venus-CBFb-SMMHC FRET ratio 530/480, 1 h; inhibition, % at 20 µM; 220,000 compounds, 0.74% hits; AID 1434, 2008;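 active = mean inhibition across duplicate retests at 20 µM reaching about 50%, limit read from the data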;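 note: 0% = DMSO wells and 100% = wells with excess untagged CBFb-SMMHC; inhibitors lower the FRET ratio by blocking Runt binding to CBFb-SMMHC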
Runt-CBFb FRET: inhibitors of RUNX1 Runt–CBFb binding, primary screen, biochemical, FRET, Cerulean-Runt, Venus-CBFb, uHTS. Runt-related transcription factor 1 (Homo sapiens) + Core-binding factor subunit beta …. Cerulean-Runt/Venus-CBFb FRET ratio 530/480, 1 h. inhibition, % at 20 µM. 220,000 compounds, 0.46% hits. AID 1496, 2009;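 active = inhibition over about 50% at 20 µM in the single-dose screen, limit read from the data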;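 note: 0% = DMSO wells and 100% = excess unlabeled CBFb competitor control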
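Assay system: Cerulean-tagged RUNX1 Runt domain (FRET donor) fusion protein / Amount: 100 nM each of Venus-CBFb and Cerulean-Runt domain / Medium: Tris buffer pH 7.5 with salts and BSA / Also added: Venus-CBFb 100 nM / Schedule: 1 h complex formation plus 1 h compound treatment, room temperature / Signal: FRET fluorescence / Read-out: loss of energy transfer signal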
RanGTP-Impb inh: inhibitors of RanGTP-importin-beta interaction, primary screen, biochemical, FRET, CFP-Ran, YFP-importin-beta, homogeneous | Ran GTPase (GTP-bound) - importin-beta complex | cell-free CFP-Ran/YFP-importin-beta FRET ratio | inhibition, % (test concentration not listed) | 300,000 compounds, 1.1% hits | AID 2216, 2009;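 active = more than half of the replicate wells show a fall in the fluorescence ratio signal beyond about 16%, limit read from the data, passing the limit was not always enough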;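 note: 0% = DMSO wells and 100% = Ran loaded with GDP instead of GTP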
DSG3 Ab inh: inhibitors of pemphigus antibody binding to DSG3, primary screen, biochemical, bead-based, flow cytometry, scFv-GFP; DSG3-coupled beads, scFv-anti-DSG3-GFP binding; active compounds read low; Desmoglein-3 (Homo sapiens), P32926; AID 588358, 2011; binding (percent of control), % at 10 µM; 310,000 compounds, 0.48% hits;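 active = binding more than 3 SD below its plate's average and above zero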;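 note: hits lower antibody fragment binding to DSG3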
Target sequence (P32926 whole entry, looked up, the tested form may be a part): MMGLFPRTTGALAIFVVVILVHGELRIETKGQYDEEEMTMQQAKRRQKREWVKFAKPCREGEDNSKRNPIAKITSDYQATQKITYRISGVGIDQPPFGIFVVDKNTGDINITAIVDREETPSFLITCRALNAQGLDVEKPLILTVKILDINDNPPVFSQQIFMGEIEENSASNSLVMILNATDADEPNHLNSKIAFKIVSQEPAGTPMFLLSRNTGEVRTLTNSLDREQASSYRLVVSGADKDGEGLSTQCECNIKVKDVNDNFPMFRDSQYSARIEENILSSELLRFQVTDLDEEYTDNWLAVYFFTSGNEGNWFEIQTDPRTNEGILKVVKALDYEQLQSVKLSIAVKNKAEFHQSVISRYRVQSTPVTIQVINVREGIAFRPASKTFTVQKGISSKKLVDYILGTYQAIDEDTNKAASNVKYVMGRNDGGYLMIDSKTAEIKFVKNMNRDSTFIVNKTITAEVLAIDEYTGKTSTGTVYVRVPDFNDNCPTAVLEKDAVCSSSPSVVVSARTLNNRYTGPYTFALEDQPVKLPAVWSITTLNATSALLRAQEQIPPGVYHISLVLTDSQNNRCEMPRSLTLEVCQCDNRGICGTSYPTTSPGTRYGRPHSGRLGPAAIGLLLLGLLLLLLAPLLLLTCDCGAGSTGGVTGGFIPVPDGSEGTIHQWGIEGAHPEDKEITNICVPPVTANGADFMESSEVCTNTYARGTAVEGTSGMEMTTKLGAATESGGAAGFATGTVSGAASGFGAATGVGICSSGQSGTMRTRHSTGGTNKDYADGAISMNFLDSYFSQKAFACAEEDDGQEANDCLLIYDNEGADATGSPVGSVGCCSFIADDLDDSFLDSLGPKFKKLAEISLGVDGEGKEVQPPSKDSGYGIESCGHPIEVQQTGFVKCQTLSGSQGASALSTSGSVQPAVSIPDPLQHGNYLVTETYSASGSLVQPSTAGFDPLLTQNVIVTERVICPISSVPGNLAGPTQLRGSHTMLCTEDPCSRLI
pCIP destab: p/CIP-EGFP fusion destabilizers, primary screen, fluorescence, F442A cells | Q05BA5 | AID 1984, 2009 | 16 h | 290,000 compounds, 0.01% hits | decrease of EGFP signal, % at 10 µM;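 active = EGFP signal decrease of at least 30% at 10 µM or well 3 SD below plate mean, unless failing retest; inactive = the rest, including hits failing retest or dose response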
YIC FRET counter: YIC intramolecular FRET probe signal interference, dose response, counter-screen for RanGTP-importin-beta inhibitor project, biochemical, fluorescence FRET. 1,000 compounds, 40% hits. Purified YIC probe, intramolecular FRET ratio YFP/CFP. IC50, µM. shares compounds with RanGTP-Impb inh. AID 435026, 2010;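 active = fitted half-maximal inhibitory concentration no more than tenfold above the top dose tested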
Active calls of the source: *; ? = inconclusive; nt = no result given.

SMILES	Hck Nef HTS	Runt-SMMHC FRET	Runt-CBFb FRET	RanGTP-Impb inh	DSG3 Ab inh	pCIP destab	YIC FRET counter
Nc1nc2nc(-c3ccc(OCc4ccccc4)cc3)cc(C(F)(F)F)n2n1	2	92*	80*	34*	nt	0	5*
Cc1nc(Nc2cnc(/C=C/c3cc(C(=O)Nc4cccc(C(F)(F)F)c4)ccc3C)cn2)cc(N2CCNCC2)n1	nt	nt	nt	41*	nt	-17	18*
Cc1cc(C(=O)N/N=C2\CC(=O)CC(C)(C)C2)n[nH]1	-2	-9	-1	16*	101	-8	>50
CN(C(=O)CSc1nc2ccccc2o1)C1CCCCC1	nt	nt	nt	nt	99	nt	nt
Cc1cc(C(=O)O)ccc1-c1ccc(/C=C2\NC(=O)N(Cc3ccccc3Cl)C2=O)o1	37	68*	24	22*	104	-14	0.91*
O=C(CN1CC(=O)Oc2ccccc21)NCc1ccco1	2	3	5	19*	nt	-4	>50
Cc1ccc(NC(=O)CCNS(=O)(=O)c2cccc3nsnc23)cc1F	nt	nt	nt	1	nt	-6	nt
CC(=O)N1c2ccc(S(=O)(=O)N(C)c3cc(C)ccc3C)cc2CC1C (configuration not stated)	nt	nt	nt	-1	116	-8	nt
CNc1ccc(Br)cc(C(=O)/C=C/c2cccc(OC)c2OC)c1=O	0	-19	-1	3	89	1	nt
COc1ccc(-c2nc3ccc(C(=O)NCCCN4CCOCC4)cc3nc2-c2ccc(OC)cc2)cc1	nt	nt	nt	21*	98	-11	22*
COc1cc(C(=O)NCCCNc2nc3cc(C)cc(C)c3cc2C#N)cc(OC)c1OC	19	73*	nt	21*	103	-4	28*
O=C(NCCO)c1cccc2c1-c1ccccc1C2=O	2	-1	2	-2	95	-8	nt
NC(=O)CN(Cc1ccccc1)S(=O)(=O)c1ccc2c(c1)OCCO2	nt	nt	nt	19*	109	8	>50
CCc1cc(C(=O)NC2CCCc3c2cnn3-c2ccc(F)cc2F)no1 (configuration not stated)	nt	nt	nt	nt	96	nt	nt
Nc1nc(N)c2[nH]c(-c3ccccc3)nc2n1	nt	nt	nt	?	115	-45	nt
COc1cc(-c2nc3cnccn3c2Nc2ccc(C(C)C)cc2)ccc1O	-2	11	2	32*	126	-10	>50
O=[N+]([O-])c1cccn2cc(-c3ccc(Br)cc3)nc12	1	7	7	2	102	4	nt
COc1ccc(C2NCCc3c2[nH]c2ccccc32)cc1COc1ccc(F)cc1 (configuration not stated)	0	-5	-2	22*	95	-6	>50
O=C(c1cccc(Cl)c1)N1CCC(N2CCC(C(=O)N3CCCC3)CC2)CC1	nt	nt	nt	5	nt	-3	nt
COc1ccc(S(=O)(=O)N(C(=O)c2ccco2)c2cc3sc(=O)oc3c3ccccc23)cc1	3	43	9	4	109	-6	nt
CC(=O)c1cccc(OCC(=O)N(C)CC(=O)Nc2ccc(F)cc2)c1	3	2	-2	65*	nt	-2	>50
CCOC(=O)c1c(N2C(=O)Nc3ccccc3N2O)sc2c1CCCC2	4	-1	0	20*	89	2	>50
O=C(COC(=O)COc1ccc(Cl)cc1Cl)NC1CCS(=O)(=O)C1 (configuration not stated)	nt	nt	nt	nt	102	nt	nt
CCC(C)n1c(=N)c(C#N)cc2c(=O)n3cc(C)ccc3nc21 (configuration not stated)	28	nt	nt	5	102	-11	nt
